In ChEMBL document CHEMBL4270546, “A novel Anti-Cancer Stem Cells compound optimized from the natural symplostatin 4 scaffold inhibits Wnt/β-catenin signaling pathway” (Eur J Med Chem, 2018):
Calls of active or inactive are those of the source. The calls are words filed in the database; no cut-off is given here.

How the values were obtained:
A-375 [1] = assay: Antimigratory activity against human A375 cells at 0.25 uM after 24 to 48 hrs by wound healing assay; assay type: functional, cell-based
In short: (§1)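 Wound-healing scratch assay on cells treated with or without compound (0.25 μM). Images recorded at 0, 24 and 48 h, and migration distance quantified. Mean ± sd, n = 3, two-way ANOVA.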

B16-F10 [2] = assay: Induction of apoptosis in mouse B16F10 cells assessed as upregulation of Bax expression after 48 hrs by Western blot analysis
Homo sapiens = organism: Homo sapiens; assay: Inhibition of Wnt/beta-catenin signaling pathway in human A375 cells assessed as reduction in c-Myc protein expression after 48 hrs by Western blot analysis; assay type: cell-based
In short: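 A375 cells exposed to compound at several concentrations for 48 h; lysates immunoblotted for STAT3, p-STAT3, β-catenin and c-Myc.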

A-375 [3] = assay: Induction of apoptosis in human A375 cells assessed as live cells at 1 uM after 48 hrs by Annexin V-FITC/propidium iodide staining based flow cytometry (reference value: 93.6%); assay type: functional
B16-F10 [4] = assay: Induction of apoptosis in mouse B16F10 cells assessed as early apoptotic cells at 1 uM after 48 hrs by Annexin V-FITC/propidium iodide staining based flow cytometry (reference value: 0.022%); assay type: functional
B16-F10 [5] = assay: Induction of apoptosis in mouse B16F10 cells assessed as upregulation of cleaved PARP expression at 0.5 to 4 uM after 48 hrs by Western blot analysis; assay type: functional, cell-based
In short: (§2)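 Cells treated with compound at different concentrations (0.5-4 μM) for 48 h. Lysates probed by Western blot for cleaved PARP, active caspase-3, Bax and p53.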

A-375 [6] = assay: Anti-invasive activity against human A375 cells at 0.25 uM after 24 hrs by matrigel invasion assay; assay type: functional, cell-based
In short: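 Cells seeded in the upper chamber of a transwell with a Matrigel-precoated filter, incubated with compound (0.25 μM) for 24 h. Invaded cells imaged and counted against an untreated control. Mean ± sd, n = 3, two-way ANOVA.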

4T1 = assay: Antiproliferative activity against mouse 4T1 cells after 48 hrs by MTT assay; assay type: functional, cell-based; conditions: 4T1, 48 h
B16-F10 [7] = assay: Inhibition of ALDH+ subpopulation of mouse B16F10 cells assessed as ALDH+ cells at 0.25 after 48 hrs by flow cytometry (reference value: 26.7%); assay type: functional; set-up: scale not given: the % may be the effect or the level left
A-375 [8] = assay: Induction of apoptosis in human A375 cells assessed as live cells at 2 uM after 48 hrs by Annexin V-FITC/propidium iodide staining based flow cytometry (reference value: 93.6%); assay type: functional
B16-F10 [9] = assay: Antimigratory activity against mouse B16F10 cells at 0.25 uM after 24 to 48 hrs by wound healing assay; assay type: functional, cell-based; in short: as §1
A-375 [10] = assay: Induction of apoptosis in human A375 cells after 48 hrs by Annexin V-FITC/propidium iodide staining based flow cytometry; assay type: functional, cell-based
B16-F10 [11] = assay: Induction of apoptosis in mouse B16F10 cells assessed as upregulation of p53 expression after 48 hrs by Western blot analysis
B16-F10 [12] = assay: Inhibition of CD133+ sub-population of mouse B16F10 cells assessed as CD133+ cells at 0.5 after 48 hrs by flow cytometry (reference value: 7.23%); assay type: functional; set-up: scale not given: the % may be the effect or the level left
B16-F10 [13] = assay: Inhibition of tumor sphere formation ability of mouse B16F10 cells at 0.25 to 0.5 uM pretreated for 48 hrs followed by cell culture for 7 days; assay type: functional, cell-based
In short: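 A375 or B16F10 cells pretreated with or without compound for 48 h, collected and replated on ultra-low attachment surfaces; after 7 days of culture, sphere number and size scored; mean ± sd, n = 3, two-way ANOVA.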

MCF7 = assay: Antiproliferative activity against human MCF7 cells after 48 hrs by MTT assay; assay type: functional, cell-based; conditions: MCF7, 48 h
A-375 [14] = assay: Induction of apoptosis in human A375 cells assessed as upregulation of Bax expression after 48 hrs by Western blot analysis
B16-F10 [15] = assay: Antiproliferative activity against mouse B16F10 cells after 48 hrs by MTT assay; assay type: functional, cell-based; conditions: B16-F10, 48 h
B16-F10 [16] = assay: Induction of apoptosis in mouse B16F10 cells assessed as live cells at 2 uM after 48 hrs by Annexin V-FITC/propidium iodide staining based flow cytometry (reference value: 97.6%); assay type: functional
Mus musculus = assay: Toxicity in C57BL/6J mouse implanted with mouse B16F10 cells assessed as change in body weight at 15 mg/kg/day, ip measured daily for 24 days; assay type: organism-based; conditions: in vivo, 576 h
In short: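 C57BL/6J mice carrying subcutaneous B16F10 cell grafts; vehicle and treated groups (n = 5) followed for body weight, with tumours dissected and weighed on day 24; mean ± sd, two-way ANOVA.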

B16-F10 [17] = assay: Inhibition of ALDH+ subpopulation of mouse B16F10 cells assessed as ALDH+ cells at 0.5 after 48 hrs by flow cytometry (reference value: 26.7%); assay type: functional; set-up: scale not given: the % may be the effect or the level left
A-375 [18] = assay: Induction of apoptosis in human A375 cells assessed as upregulation of p53 expression after 48 hrs by Western blot analysis
MDA-MB-231 = assay: Antiproliferative activity against human MDA-MB-231 cells after 48 hrs by MTT assay; assay type: functional, cell-based; conditions: MDA-MB-231, 48 h
PANC-1 = assay: Antiproliferative activity against human PANC1 cells after 48 hrs by MTT assay; assay type: functional, cell-based; conditions: PANC-1, 48 h
A-375 [19] = assay: Induction of apoptosis in human A375 cells assessed as upregulation of cleaved PARP expression at 0.5 to 4 uM after 48 hrs by Western blot analysis; assay type: functional, cell-based; in short: as §2
A-375 [20] = assay: Induction of apoptosis in human A375 cells assessed as early apoptotic cells at 2 uM after 48 hrs by Annexin V-FITC/propidium iodide staining based flow cytometry (reference value: 1.13%); assay type: functional

Q: Which results are given for `CC[C@H](C)[C@H](NC(=O)OCc1ccccc1)C(=O)N[C@@H](CC(C)C)C(=O)N[C@@H](CC(C)C)C(=O)N[C@@H](C)/C=C/C(=O)N1C(=O)C=C(OC)[C@@H]1C(C)C`?
A: Activity (A-375 [1]): Active; Bax upregulation (B16-F10 [2]): Dose-dependent effect; inhibition (Homo sapiens): Dose-dependent effect; Activity (A-375 [3]): 97.9%; Activity (B16-F10 [4]): 8.74%; Activity (B16-F10 [5]): Active; Activity (A-375 [6]): Active; IC50 (4T1): 946 nM; Activity (B16-F10 [7]): 17.6%; Activity (A-375 [8]): 79.3%; Activity (B16-F10 [9]): Active; Activity (A-375 [10]): Dose-dependent effect; p53 upregulation (B16-F10 [11]): Dose-dependent effect; Activity (B16-F10 [12]): 1.7%; inhibition (B16-F10 [13]): Active; IC50 (MCF7): 2540 nM; Bax upregulation (A-375 [14]): Dose-dependent effect; IC50 (B16-F10 [15]): 522 nM; Activity (B16-F10 [16]): 31.5%; Activity (Mus musculus): Non-Toxic; Activity (B16-F10 [17]): 11.8%; p53 upregulation (A-375 [18]): Dose-dependent effect; IC50 (MDA-MB-231): 922 nM; IC50 (PANC-1): 435 nM; Activity (A-375 [19]): Active; Activity (A-375 [20]): 9.68%
